Assay [1] concerns the target Aldo-keto reductase family 1 member B1 (Rattus norvegicus, UniProt P07943). In words: Inhibition of Fischer-344 rat lens ALR2 by spectrophotometry.
Assay [2] is filed under the species Rattus norvegicus. The assay can be described thus: Selectivity index, ratio of IC50 for Fischer-344 rat kidney ALR1 to IC50 for Fischer-344 rat lens ALR2. The assay is classed as tissue-based. Particulars: Lens of camera-type eye. Summed up:
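Selectivity index calculated from the IC50 values of two spectrophotometric NADPH-consumption assays (340 nm). Rat kidney ALR1 was measured at 37 °C and rat lens ALR2 at 30 °C. Each IC50 was derived by least-squares fitting of triplicate five-concentration log(dose)–response data.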

For assay [3], the target named is Aldo-keto reductase family 1 member A1 (Rattus norvegicus, UniProt P51635). The assay can be described thus: Inhibition of Fischer-344 rat kidney ALR1 using D-glycuronate as substrate by spectrophotometry.
The target in assay [4] is Aldo-keto reductase family 1 member A1 (Rattus norvegicus) (UniProt P51635). The assay can be described thus: Inhibition of Fischer-344 rat kidney ALR1 using D-glycuronate as substrate at 10' -5 M by spectrophotometry.
Sequence of Aldo-keto reductase family 1 member A1 (Rattus norvegicus) (P51635 whole entry, looked up): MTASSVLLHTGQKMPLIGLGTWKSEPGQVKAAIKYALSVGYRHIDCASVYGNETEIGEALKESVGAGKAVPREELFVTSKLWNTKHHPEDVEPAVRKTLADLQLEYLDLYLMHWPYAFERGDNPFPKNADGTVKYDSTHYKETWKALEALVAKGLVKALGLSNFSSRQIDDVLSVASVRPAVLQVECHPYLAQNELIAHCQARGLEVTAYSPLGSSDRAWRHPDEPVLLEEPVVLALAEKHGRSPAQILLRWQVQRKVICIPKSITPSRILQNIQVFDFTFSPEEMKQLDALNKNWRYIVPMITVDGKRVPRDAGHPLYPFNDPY

Sequence of Aldo-keto reductase family 1 member A1 (P51635 whole entry, looked up): as above

Broadly, the IC50 is the concentration that gives 50% inhibition. A lower IC50 goes with greater potency. Broadly, the inhibition is how much of the control response was suppressed. A lower inhibition goes with a response near the control. For `O=C(c1ccc(-c2ccccc2)cc1)c1ccn(-c2cc(F)c(O)c(F)c2)c1`, the IC50 in assay [1] amounted to 2.3 µM; in assay [3], 5.63 µM. For the same compound, the Ratio IC50 in assay [2] is 1.87. The compound further had an inhibition in assay [4] of 72.8%.

Take `O=C(c1ccc(Br)cc1F)c1cccn1-c1cc(F)c(O)c(F)c1`: the half-maximal inhibitory concentration (IC50) in assay [1] and in assay [3] was 0.19 µM in each case. In addition, the Ratio IC50 in assay [2] stood at 1. The compound also showed an inhibition in assay [4] of 96.8%.

As to `O=C(c1cccn1-c1cc(F)c(O)c(F)c1)C(F)(F)F`, the results for the IC50 in assay [1] and in assay [3] were 0.93 µM and 18.9 µM, respectively. Besides, in assay [2], the Ratio IC50 came out at 20.3. This compound had an inhibition in assay [4] of 26.5%.

As for `O=C(c1ccc(OC(F)(F)F)cc1)c1cccn1-c1cc(F)c(O)c(F)c1`, the IC50 in assay [1] amounted to 0.52 µM; in assay [3] it was 16.2 µM. Moreover, the Ratio IC50 in assay [2] is 31.1. The inhibition in assay [4] came out at 30.9%.

For the compound `O=C(c1ccn(-c2cc(F)c(O)c(F)c2)c1)c1ccc(Br)cc1F`, the results for the IC50 in assay [1] and in assay [3] were 0.4 µM and 4.31 µM, respectively.

In the case of `O=C(c1ccc(OC(F)(F)F)cc1)c1ccn(-c2cc(F)c(O)c(F)c2)c1`, the IC50 worked out at 0.75 µM in assay [1] and 13.1 µM in assay [3]. Further, in assay [2], the Ratio IC50 was determined as 17.5. In addition, the inhibition in assay [4] was determined as 38%.

Turning to `O=C(c1ccc(-c2ccccc2)cc1)c1cccn1-c1cc(F)c(O)c(F)c1`, the IC50 was determined as 0.51 µM in assay [1] and 121 µM in assay [3]. In addition, the Ratio IC50 in assay [2] stood at 238. Further, the inhibition in assay [4] amounted to 5.85%.
